These results are taken from ChEMBL document CHEMBL1156247, “Synthesis and anti-HIV-1 integrase activity of modified dinucleotides” (Eur J Med Chem, 2009).

What is called IC50 is the concentration needed to halve the response being measured.

Each structure is given as a SMILES string. Active and inactive are the calls of the source. The rule behind the calls is not given here.

Human immunodeficiency virus type 1 integrase, sequence (Q7ZJM1 whole entry): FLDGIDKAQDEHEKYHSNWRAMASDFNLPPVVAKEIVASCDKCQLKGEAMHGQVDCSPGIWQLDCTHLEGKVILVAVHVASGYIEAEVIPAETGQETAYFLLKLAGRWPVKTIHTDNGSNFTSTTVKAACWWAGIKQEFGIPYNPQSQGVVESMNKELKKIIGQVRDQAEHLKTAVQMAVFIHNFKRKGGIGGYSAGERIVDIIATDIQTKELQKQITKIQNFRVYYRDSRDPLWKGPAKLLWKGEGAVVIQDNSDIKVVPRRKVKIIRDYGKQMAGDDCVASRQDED

The target in one test is Human immunodeficiency virus type 1 integrase (Human immunodeficiency virus 1) (UniProt Q7ZJM1). Nature of the test: Inhibition of recombinant HIV1 integrase 3^-end processing and strand transfer activity at 300 uM to 300 nM after 1 hr by PAGE analysis. The method in brief: (§1)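 Recombinant HIV-1 integrase (100 nM) with 12.5 nM 21-mer double-stranded DNA substrate in 10 mM HEPES pH 7.2, 1 mM DTT, 7.5 mM MgCl₂, 1 hr at 37 °C. Compound was titrated from 300 nM upward; an EDTA (10 mM) lane and a no-drug lane were included. 3′-processed and strand-transfer products were resolved on denaturing 18% acrylamide/urea gels.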
Human immunodeficiency virus type 1 integrase (Human immunodeficiency virus 1), sequence (Q7ZJM1 as listed by the source): as the sequence (Q7ZJM1 whole entry) above
Consider `Nc1ccn([C@H]2C[C@H](OP(=O)(O)OC[C@H]3O[C@@H](n4cnc5c(N)ncnc54)C[C@@H]3OP(=O)(O)O)[C@@H](COP(=O)(O)OCCCCCCNCc3ccc4c5cccc6cccc(c7cccc3c74)c65)O2)c(=O)n1`, for which the outcome was Active.
On the same count and under the same terms, in the case of `COc1ccc2nc3cc(Cl)ccc3c(NCCCCCCOP(=O)(O)OC[C@H]3O[C@@H](n4ccc(N)nc4=O)C[C@@H]3OP(=O)(O)OC[C@H]3O[C@@H](n4cnc5c(N)ncnc54)C[C@@H]3OP(=O)(O)O)c2c1` it was “Active”; in that of `Nc1ccn([C@H]2C[C@H](OP(=O)(O)OC[C@H]3O[C@@H](n4cnc5c(N)ncnc54)C[C@@H]3OP(=O)(O)O)[C@@H](COP(=O)(O)OCCCCCCNC(=O)c3ccc4c(c3)C(=O)c3cc(C(=O)NCCCCCCO)ccc3C4=O)O2)c(=O)n1` (stereo in doubt; 29) [listing 1 of 2 here], “Active”.

For another test, the target named is Human immunodeficiency virus type 1 integrase (Human immunodeficiency virus 1, UniProt Q7ZJM1). The test is described as follows: Inhibition of recombinant HIV1 integrase 3^-end processing and strand transfer activity after 1 hr. An outline of the steps:
as §1
Take `Nc1ccn([C@H]2C[C@H](O)[C@@H](COP(=O)(O)OC[C@H]3O[C@@H](n4cnc5c(N)ncnc54)C[C@@H]3O)O2)c(=O)n1`: the half-inhibitory concentration (IC50) was ≥ 340 µM.
As for `COc1ccc2nc3cc(Cl)ccc3c(NCCC[N+](C)(C)CCCSP(=O)(O)O[C@H]3C[C@H](n4cnc5c(N)ncnc54)O[C@@H]3COP(=O)([O-])O[C@H]3C[C@H](n4ccc(N)nc4=O)O[C@@H]3COP(=O)(O)O)c2c1`, the concentration for half-maximal inhibition (IC50) is > 100 µM.
For `NCCCCNP(=O)(OC[C@H]1O[C@@H](n2cnc3c(N)ncnc32)C[C@@H]1O)O[C@H]1C[C@H](n2ccc(N)nc2=O)O[C@@H]1CO` (stereo not given in full), the IC50 is ≥ 340 µM.
Same read-out and setting: the same measure for `NCCCCCNc1ccn([C@H]2C[C@H](OP(=O)(O)OC[C@H]3O[C@@H](n4cnc5c(N)ncnc54)C[C@@H]3O)[C@@H](CO)O2)c(=O)n1`: > 340 µM; for `Nc1ccn([C@H]2C[C@H](OP(=O)(O)OC[C@H]3O[C@@H](n4cnc5c(N)ncnc54)C[C@@H]3OP(=O)(O)O)[C@@H](COP(=O)(O)OCCCCCCNCc3ccc4c5cccc6cccc(c7cccc3c74)c65)O2)c(=O)n1`: 1.8 µM.
For the compound `NCCCCNc1ccn([C@H]2C[C@H](OP(=O)(O)OC[C@H]3O[C@@H](n4cnc5c(N)ncnc54)C[C@@H]3O)[C@@H](CO)O2)c(=O)n1`, the IC50 was > 1000 µM.
Take `NCCCCNP(=O)(OC[C@H]1O[C@@H](n2ccc(N)nc2=O)C[C@@H]1O)OC[C@H]1O[C@@H](n2cnc3c(N)ncnc32)C[C@@H]1O` (stereo not given in full): the IC50 was found to be 102 µM.
As to `Nc1ccn([C@H]2C[C@H](OP(=O)(O)OC[C@H]3O[C@@H](n4cnc5c(N)ncnc54)C[C@@H]3O)[C@@H](CO)O2)c(=O)n1`, the half-maximal inhibitory concentration (IC50) was 340 µM.
On to `Nc1ccn([C@H]2C[C@H](OP(=O)(O)OC[C@H]3O[C@@H](n4cnc5c(N)ncnc54)C[C@@H]3OP(=O)(O)NCCCCCCCCCCCCO)[C@@H](COP(=O)(O)O)O2)c(=O)n1`, for which the IC50 was > 100 µM.
The same measure, in the same setting: in the case of `N=C(N)NCCCCCCNc1ccn([C@H]2C[C@H](OP(=O)(O)OC[C@H]3O[C@@H](n4cnc5c(N)ncnc54)C[C@@H]3O)[C@@H](CO)O2)c(=O)n1` it was > 340 µM; in that of `N=C(N)NCCCCCNc1ccn([C@H]2C[C@H](OP(=O)(O)OC[C@H]3O[C@@H](n4cnc5c(N)ncnc54)C[C@@H]3O)[C@@H](CO)O2)c(=O)n1`, > 340 µM; in that of `NCCCCCCNP(=O)(O)O[C@H]1C[C@H](n2cnc3c(N)ncnc32)O[C@@H]1COP(=O)(O)O[C@H]1C[C@H](n2ccc(N)nc2=O)O[C@@H]1COP(=O)(O)O`, > 100 µM.
On to `Nc1ccn([C@H]2C[C@H](OP(=O)(O)OC[C@H]3O[C@@H](n4cnc5c(N)ncnc54)C[C@@H]3OP(=O)(O)O)[C@@H](COP(=O)(O)SCCCCCC(=O)Nc3ccc(N)c4c3C(=O)c3ccccc3C4=O)O2)c(=O)n1`, for which the half-maximal inhibitory concentration (IC50) was 13.4 µM.
Same read-out and setting: the same measure for `Nc1ccn([C@H]2C[C@H](OP(=O)(O)OC[C@H]3O[C@@H](n4cnc5c(N)ncnc54)C[C@@H]3OP(=O)(O)O)[C@@H](COP(=O)(O)OCCCCCCNC(=O)c3ccc4c(c3)C(=O)c3cc(C(=O)NCCCCCCO)ccc3C4=O)O2)c(=O)n1` (stereo in doubt; 29) [listing 2 of 2 here]: 65.5 µM.
Turning to `NCCCCNP(=O)(O[C@H]1C[C@H](n2ccc(N)nc2=O)O[C@@H]1CO)O[C@H]1C[C@H](n2cnc3c(N)ncnc32)O[C@@H]1CO` (stereo not given in full), the IC50 turned out to be 100 µM.
With `Nc1ccn([C@H]2C[C@H](OP(=O)(O)OC[C@H]3O[C@@H](n4cnc5c(N)ncnc54)C[C@@H]3OP(=O)(O)O)[C@@H](COP(=O)(O)SCCCCCC(=O)Nc3cccc4c3C(=O)c3ccccc3C4=O)O2)c(=O)n1`, the IC50 amounted to 13.9 µM.
Turning to `N=C(N)NCCCCNc1ccn([C@H]2C[C@H](OP(=O)(O)OC[C@H]3O[C@@H](n4cnc5c(N)ncnc54)C[C@@H]3O)[C@@H](CO)O2)c(=O)n1`, the IC50 is > 340 µM.
Consider `Nc1ccn([C@H]2C[C@H](OP(=O)(O)OC[C@H]3O[C@@H](n4cnc5c(N)ncnc54)C[C@@H]3OP(=O)(O)NCCCO)[C@@H](COP(=O)(O)O)O2)c(=O)n1`, for which the half-maximal inhibitory concentration (IC50) was > 100 µM.
As to `Nc1ccn([C@H]2C[C@H](OP(=O)(O)OC[C@H]3O[C@@H](n4cnc5c(N)ncnc54)C[C@@H]3OP(=O)(O)O)[C@@H](COP(=O)(O)O[C@H]3C[C@H](OCCCc4ccc5c6cccc7cccc(c8cccc4c85)c76)O[C@@H]3CO)O2)c(=O)n1`, the IC50 stood at 30 µM.
Same read-out and setting: the same measure for `NCCCNc1ccn([C@H]2C[C@H](OP(=O)(O)OC[C@H]3O[C@@H](n4cnc5c(N)ncnc54)C[C@@H]3O)[C@@H](CO)O2)c(=O)n1`: > 1000 µM; for `Nc1ccn([C@H]2C[C@H](O)[C@@H](COP(=O)(S)OC[C@H]3O[C@@H](n4cnc5c(N)ncnc54)C[C@@H]3O)O2)c(=O)n1` (stereo not given in full): ≥ 340 µM.
For `Nc1ccn([C@H]2C[C@H](OP(=O)(S)O[C@H]3C[C@H](n4cnc5c(N)ncnc54)O[C@@H]3CO)[C@@H](CO)O2)c(=O)n1` (stereo not given in full), the IC50 was determined as 110 µM.
Turning to `NCCN(CCN)CCCSP(=O)(O)OC[C@H]1O[C@@H](n2ccc(N)nc2=O)C[C@@H]1OP(=O)(O)OC[C@H]1O[C@@H](n2cnc3c(N)ncnc32)C[C@@H]1OP(=O)(O)O`, the IC50 amounted to 786 µM.
Still for that read-out and setting: the same measure for `COc1ccc2nc3cc(Cl)ccc3c(NCCC[N+](C)(C)CCCSP(=O)(O)OC[C@H]3O[C@@H](n4ccc(N)nc4=O)C[C@@H]3OP(=O)([O-])OC[C@H]3O[C@@H](n4cnc5c(N)ncnc54)C[C@@H]3OP(=O)(O)O)c2c1`: > 100 µM; for `N=C(N)NCCCCNP(=O)(OC[C@H]1O[C@@H](n2cnc3c(N)ncnc32)C[C@@H]1O)O[C@H]1C[C@H](n2ccc(N)nc2=O)O[C@@H]1CO` (stereo not given in full): ≥ 340 µM.
The same measure, in the same setting: the same measure for `Nc1ccn([C@@H]2C[C@@H](OP(=O)(O)OC[C@@H]3O[C@H](n4cnc5c(N)ncnc54)C[C@H]3O)[C@H](CO)O2)c(=O)n1` (single isomer, unassigned): ≥ 340 µM; for `COc1ccc2nc3cc(Cl)ccc3c(NCCCCSP(=O)(O)O[C@H]3C[C@H](n4cnc5c(N)ncnc54)O[C@@H]3COP(=O)(O)O[C@H]3C[C@H](n4ccc(N)nc4=O)O[C@@H]3COP(=O)(O)O)c2c1`: > 100 µM; for `Nc1ccn([C@H]2C[C@H](OP(=O)(O)OC[C@H]3O[C@@H](n4cnc5c(N)ncnc54)C[C@@H]3OP(=O)(O)O)[C@@H](COP(=O)(O)OCCCCCCNC(=O)c3ccc4c(c3)C(=O)c3cc(C(=O)NCCCCCCO)ccc3C4=O)O2)c(=O)n1` (stereo in doubt; 28): 21 µM.
On the same count and under the same terms, in the case of `NCCNc1ccn([C@H]2C[C@H](OP(=O)(O)OC[C@H]3O[C@@H](n4cnc5c(N)ncnc54)C[C@@H]3O)[C@@H](CO)O2)c(=O)n1` it was > 1000 µM; in that of `Nc1ccn([C@H]2C[C@H](OP(=O)(O)O[C@H]3C[C@H](n4cnc5c(N)ncnc54)O[C@@H]3CO)[C@@H](CO)O2)c(=O)n1`, ≥ 340 µM.
Consider `N=C(N)NCCCCNP(=O)(OC[C@H]1O[C@@H](n2ccc(N)nc2=O)C[C@@H]1O)OC[C@H]1O[C@@H](n2cnc3c(N)ncnc32)C[C@@H]1O` (stereo not given in full), for which the IC50 came out at 100 µM.
Same read-out and setting: the same measure for `N=C(N)NCCCCNP(=O)(O[C@H]1C[C@H](n2ccc(N)nc2=O)O[C@@H]1CO)O[C@H]1C[C@H](n2cnc3c(N)ncnc32)O[C@@H]1CO` (stereo not given in full): 100 µM.
For the compound `COc1ccc2nc3cc(Cl)ccc3c(NCCCCCCSP(=O)(O)O[C@H]3C[C@H](n4cnc5c(N)ncnc54)O[C@@H]3COP(=O)(O)O[C@H]3C[C@H](n4ccc(N)nc4=O)O[C@@H]3COP(=O)(O)O)c2c1`, the IC50 is > 100 µM.
Still for that read-out and setting: in the case of `NCCCCCCNc1ccn([C@H]2C[C@H](OP(=O)(O)OC[C@H]3O[C@@H](n4cnc5c(N)ncnc54)C[C@@H]3O)[C@@H](CO)O2)c(=O)n1` it was > 340 µM; in that of `COc1ccc2nc3cc(Cl)ccc3c(NCCCCCCOP(=O)(O)OC[C@H]3O[C@@H](n4ccc(N)nc4=O)C[C@@H]3OP(=O)(O)OC[C@H]3O[C@@H](n4cnc5c(N)ncnc54)C[C@@H]3OP(=O)(O)O)c2c1`, 13.2 µM; in that of `Nc1ccn([C@@H]2C[C@@H](O)[C@H](COP(=O)(O)O[C@@H]3C[C@@H](n4cnc5c(N)ncnc54)O[C@H]3CO)O2)c(=O)n1`, ≥ 340 µM.
As to `Nc1ccn([C@H]2C[C@H](OP(=O)(S)OC[C@H]3O[C@@H](n4cnc5c(N)ncnc54)C[C@@H]3O)[C@@H](CO)O2)c(=O)n1` (stereo not given in full), the IC50 is ≥ 340 µM.

In the next test the target is Human immunodeficiency virus type 1 integrase (Human immunodeficiency virus 1) (UniProt Q7ZJM1). Nature of the test: Ratio of D-d-5^ CpA3^ IC50 to compound IC50 for recombinant HIV1 integrase 3^-end processing and strand transfer activity.
As for `NCCCCNP(=O)(OC[C@H]1O[C@@H](n2ccc(N)nc2=O)C[C@@H]1O)OC[C@H]1O[C@@H](n2cnc3c(N)ncnc32)C[C@@H]1O` (stereo not given in full), the Ratio IC50 was found to be 3.
The same measure, in the same setting: the same measure for `NCCCCNP(=O)(O[C@H]1C[C@H](n2ccc(N)nc2=O)O[C@@H]1CO)O[C@H]1C[C@H](n2cnc3c(N)ncnc32)O[C@@H]1CO` (stereo not given in full): 3; for `Nc1ccn([C@H]2C[C@H](OP(=O)(S)O[C@H]3C[C@H](n4cnc5c(N)ncnc54)O[C@@H]3CO)[C@@H](CO)O2)c(=O)n1` (stereo not given in full): 3.
Regarding `N=C(N)NCCCCNP(=O)(OC[C@H]1O[C@@H](n2ccc(N)nc2=O)C[C@@H]1O)OC[C@H]1O[C@@H](n2cnc3c(N)ncnc32)C[C@@H]1O` (stereo not given in full), the Ratio IC50 was 3.
Regarding `N=C(N)NCCCCNP(=O)(O[C@H]1C[C@H](n2ccc(N)nc2=O)O[C@@H]1CO)O[C@H]1C[C@H](n2cnc3c(N)ncnc32)O[C@@H]1CO` (stereo not given in full), the Ratio IC50 is 3.
